This is a sample that favours compounds with a hit; in the whole collection about 1.9% have one here.
XiGFP reactiv = activators of inactive X chromosome reactivation, primary screen, imaging, XiGFP fibroblasts, GFP high-content imaging, set 2; XiGFP mouse fibroblasts, % GFP-positive cells imaging, 3 d; cells co-treated with 5-aza-dC sensitizer; scaled so ellipticine positive control = 100%; activation, % at 7.58 µM; hit rate 0.055% among 360,000; AID 743238, 2013;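 active = mean normalized replicate activation at least 10% and every replicate at or above 10%; inconclusive = only one of the two criteria met; inactive = mean below 10% and not all replicates reach 10%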
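assay system = SV40-immortalized XiGFP fibroblast cells, line 68-5-11 | buffer or medium = DMEM plus 5-aza-dC sensitizer | doses = single-point pinned compound dosing | times = 3-day compound exposure, then 15 min fixation at room temperature | benchmarks = positive control ellipticine, 6 µM final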
Cneo AK release = Cryptococcus neoformans cell lysis inducers, primary screen, AK release luminescence, single concentration; C. neoformans lysis, adenylate kinase release luminescence, 4 h; normalised: neutral wells 0, clomiphene wells 100; lysis activity, % at 15 µM; hit rate 0.2% among 360,000; AID 651654, 2012;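 active = mean lysis activity across replicates of at least 80%, whatever share of replicates individually reach that level; inactive = mean lysis activity below 80%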
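Schedule: static 4 h at 37 °C with compound, 1 h detection; system: C. neoformans cells; benchmarks: Clomiphene as positive control; buffer or medium: fresh YPD medium; measure: luminescence rise reflecting yeast cell lysis; measured by: luminescent adenylate kinase detection reagent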
DENV2 CPE rescue = inhibitors of DENV2 cytopathic effect, primary screen, cell-based, plate reader, single concentration | DENV2-infected cells, cytopathic effect rescue | CPE inhibition, % at 9.99 µM | hit rate 1.7% among 350,000 | AID 651640, 2012; in the data active = CPE inhibition above about 20%, passing the limit was not always enough; inconclusive = no clear call, values can overlap the other calls; tested in BHK-21 cells
PGC1a acetyl inh = inhibitors of PGC1a acetylation signal, primary screen, cell-based, U2OS, AlphaScreen, inhibitor mode; AlphaScreen anti-acetyl-lysine; with virally co-expressed GCN5 acetyltransferase; inhibition, % at 15.6 µM; hit rate 0.17% among 350,000; AID 651687, 2012;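 active = every replicate shows inhibition of at least 40%; inconclusive = mean inhibition at least 40% but some replicate below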
F508del corr = F508del CFTR correction, initial screen, CFBE line, single point; CFBE cells, YFP halide quenching; stimulated with forskolin plus potentiator P3; % fluorescence drop versus neutral controls; activity (quench increase), % at 7.58 µM; hit rate 0.36% among 350,000;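 active = mean added fluorescence quench of at least 8% versus neutral control, with both replicates also reaching 8%; inconclusive = only one of the mean or replicate conditions met; inactive = mean below 8% and not both replicates reaching 8%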;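 note: cells transiently co-express mutant CFTR-F508del with the halide-sensitive YFP; corrector assay measuring rescue of mutant channel to the surface after 24 h compound exposure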
FN deposit inh = inhibitors of fibronectin matrix deposition, primary screen, AH1F cells, Alexa488-fibronectin fluorescence, plate reader; AH1F fibroblasts, overnight; inhibition, % at 12.6 µM; hit rate 0.086% among 350,000;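 active = mean inhibition across replicates of 30% or more, regardless of how many single replicates reach that level; inconclusive = mean under 30% yet at least half of replicates reach 30%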
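Material: AH1F fibroblast monolayer depositing Alexa488-labelled fibronectin into matrix / Amount: 10000 AH1F cells per well / Signal: fluorescence 485/525 nm / Medium: DMEM, 2% serum / Compound: single dose, pinned / Incubation: 1 h cell adhesion before compound, then overnight fibronectin incubation / Reagent: Alexa488-FN, 24 nM final / Read-out: inhibition of fibronectin deposition signal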
Each line names hits and unclear results; the compound was inactive in the other large screens; ! = not confirmed by another sample.

COc1ccc(NC(=O)c2ccc(CNc3c(NC4CCCCC4)c(=O)c3=O)cc2)c(OC)c1	none
C[C@H](CO)N1C[C@H](C)[C@@H](CN(C)C(=O)Nc2ccc3c(c2)OCO3)Oc2c(NS(=O)(=O)c3ccc(Cl)cc3)cccc2C1=O	none
O=C(N[C@@H]1CC[C@H](CCNS(=O)(=O)Cc2ccccc2)O[C@@H]1CO)c1ccc2c(c1)OCO2	DENV2 CPE rescue 21.7
CN(C)C(=O)C[C@@H]1C=C[C@@H](NC(=O)Nc2cccc(F)c2)[C@H](CO)O1	none
CC(=O)c1ccc(NC(=O)c2ccc(C)c(S(=O)(=O)N3CCOCC3)c2)cc1	none (no result: PGC1a acetyl inh)
COc1ccc(N=C2S/C(=C\c3ccc(N4CCOCC4)o3)C(=O)N2CCc2c[nH]c3ccccc23)cc1	PGC1a acetyl inh 62.1 (no result: XiGFP reactiv, DENV2 CPE rescue, F508del corr, FN deposit inh)
COc1ccc2c3c([nH]c2c1)[C@H](CO)N(Cc1ccc2c(c1)OCO2)CC31CN(C(=O)Nc2c(C)noc2C)C1	none (no result: Cneo AK release, PGC1a acetyl inh, FN deposit inh)
COc1ccc(S(=O)(=O)Nc2cccc3c2O[C@H](CN(C)C(=O)Nc2ccc4c(c2)OCO4)[C@H](C)CN([C@H](C)CO)C3=O)cc1	none
Cn1ncc(Cl)c1C(=O)N1CCN(S(=O)(=O)c2ccc(F)cc2)CC1	DENV2 CPE rescue inconclusive (no result: PGC1a acetyl inh)
Cc1c(C(=O)N2CCCC2)oc2ccc(Br)cc12	DENV2 CPE rescue 53 (no result: PGC1a acetyl inh)
CCCCN1C(=O)C(CC(=O)NC2CC2)CC(C(=O)N(CC)CC)=C1C (stereo not drawn)	DENV2 CPE rescue 23
CCNC(=O)C[C@H]1CC[C@@H]2[C@H](COC[C@@H](O)CN2Cc2ccncc2)O1	none
CCCn1c(=O)c(C(=O)NNS(=O)(=O)c2ccc(C)cc2)c(O)c2ccccc21	DENV2 CPE rescue 35.2 (no result: Cneo AK release)
COCC(=O)N1CC[C@@H]2[C@@H](CO)N(C)c3ccc(-c4cccc(OC)c4)cc3[C@@H]21	none (no result: DENV2 CPE rescue)
C[C@H]1CN([C@@H](C)CO)C(=O)c2cccc(NS(=O)(=O)c3cccs3)c2O[C@H]1CN(C)Cc1ccncc1	none (no result: FN deposit inh)
O=[N+]([O-])c1cc([N+](=O)[O-])c(Oc2cc(F)cc(F)c2)cc1NN1CCCCC1	DENV2 CPE rescue 25
COc1ccc(NC(=O)Nc2ccc3c(c2)CC(=O)N([C@H](C)CO)C[C@H](C)[C@@H](CN(C)Cc2ccncc2)O3)cc1	none (no result: FN deposit inh)
C[C@@H]1CCCCO[C@H](CN(C)S(=O)(=O)c2ccc(Cl)cc2)[C@H](C)CN([C@@H](C)CO)C(=O)c2cc(NC(=O)Nc3ccc4c(c3)OCO4)ccc2O1	DENV2 CPE rescue 34
O=S(=O)(NCCC1=CCCCC1)c1ccc(Br)cc1	DENV2 CPE rescue 119.3 (no result: PGC1a acetyl inh)
O=C(Nc1ccc(-c2csc(Nc3cccc(C(F)(F)F)c3)n2)cc1)c1cc([N+](=O)[O-])cc(C(F)(F)F)c1	DENV2 CPE rescue 134.6
COc1ccc(C(=O)CC(C#N)c2ccc3c(c2)OCO3)cc1OC (stereo not drawn)	none (no result: PGC1a acetyl inh, FN deposit inh)
Cc1noc(C)c1S(=O)(=O)Nc1ccc2c(c1)C(=O)N([C@@H](C)CO)C[C@H](C)[C@@H](CN(C)Cc1ccc(C(=O)O)cc1)OCCCC[C@H](C)O2	DENV2 CPE rescue 34
Cc1ccc(S(=O)(=O)CCC(=O)Nc2cc(C)on2)cc1	none
CCOc1ccc(NC(=O)c2ccc(CNc3c(NC4CCCCC4)c(=O)c3=O)cc2)cc1	FN deposit inh 33.2
CN(CC(=O)Nc1cccc([N+](=O)[O-])c1)S(=O)(=O)c1ccccc1	none (no result: Cneo AK release, PGC1a acetyl inh)
C[C@@H]1CN([C@@H](C)CO)C(=O)c2cc(-c3cccc(F)c3)cnc2O[C@H]1CN(C)Cc1ccccc1	none
Cc1cccc(Nc2nc(N)nc(N)c2N=O)c1	none (no result: PGC1a acetyl inh)
CC[n+]1ccccc1/C=C/c1ccc(N(C)C)cc1	none
O=C(C[C@@H]1CC[C@H]2[C@@H](COC[C@@H](O)CN2C(=O)Nc2ccc(Cl)cc2)O1)NCCc1ccncc1	Cneo AK release 100
CCOC(=O)C1=CCN(S(=O)(=O)c2ccc(F)cc2)C1c1cccc(Cl)c1 (stereo not drawn)	DENV2 CPE rescue 84
CNC[C@@H]1OCCCC[C@@H](C)Oc2ccc(NC(=O)Nc3ccc4c(c3)OCO4)cc2C(=O)N([C@H](C)CO)C[C@@H]1C	Cneo AK release 89.2, DENV2 CPE rescue inconclusive (no result: FN deposit inh)
CCCC#Cc1ccc2c(c1)O[C@@H](CN(C)CCC)[C@H](C)CN([C@@H](C)CO)S2(=O)=O	none (no result: FN deposit inh)
CCS(=O)(=O)N1CCC2(CC1)CN(C(=O)c1ccc(F)cc1)[C@@H](CO)c1c2c2ccc(OC)cc2n1C	DENV2 CPE rescue 24.2 (no result: Cneo AK release, FN deposit inh)
Cc1cc(C)nc(N/N=C/c2ccccc2OCc2ccccc2)n1	DENV2 CPE rescue 78.5
Cn1cc(CC(=O)Nc2ccc(Nc3cccnc3)cc2)c2ccccc21	DENV2 CPE rescue 54 (no result: Cneo AK release, PGC1a acetyl inh)
CS(=O)(=O)N1CCC(C(=O)Nc2ccc(F)c(Cl)c2)CC1	none
Cc1noc(C)c1S(=O)(=O)Nc1ccc2c(c1)CC(=O)N([C@@H](C)CO)C[C@H](C)[C@H](CN(C)S(=O)(=O)c1cccs1)O2	none
O=C(Nc1ccc(F)cc1)C1CCN(C(=O)c2ccc(F)cc2)CC1	F508del corr 13.7
COc1cccc(/C=C/C(=O)NNC(=O)CCN2CCN(Cc3ccccc3)CC2)c1	none
O=C1CCCc2ccccc2N1Cc1ccccc1Cl	none (no result: XiGFP reactiv, DENV2 CPE rescue, F508del corr, FN deposit inh)
O=C(Nc1ccc(CN2CCOCC2)cc1)c1ccc(Cl)cc1	none (no result: PGC1a acetyl inh)

Screening results from PubChem BioAssay.
